Xi reactivation: activators of inactive X chromosome reactivation, primary screen, imaging, XiGFP fibroblasts, GFP high-content imaging, set 2; XiGFP mouse fibroblasts, % GFP-positive cells imaging, 3 d; cells co-treated with 5-aza-dC sensitizer; scaled so ellipticine positive control = 100%; 360,000 compounds, 0.055% hits; activation, % at 7.58 µM; AID 743238, 2013;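 active means mean normalized replicate activation at least 10% and every replicate at or above 10%; inconclusive means only one of the two criteria met; inactive means mean below 10% and not all replicates reach 10%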;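 further: 0% = median of on-plate neutral control wells and 100% = ellipticine 6 µM median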
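Schedule: 3 d treatment, 15 min room-temperature fixation; system: 68-5-11 XiGFP fibroblast line; buffer or medium: DMEM plus 5-aza-dC sensitizer; control set: ellipticine 6 µM positive control; compound: one concentration, pinned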
E-selectin induc: E-selectin induction in HUVECs, primary screen, imaging, HUVEC, immunofluorescence imaging, single point; normalized: neutral wells 0, TNF-alpha wells 100; activation, % at 7.58 µM; 260,000 compounds, 0.37% hits;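 active means mean E-selectin-positive cell signal at least 10% of the positive control, reached in at least 60% of replicates, without over 20% cell loss; inconclusive means no rule given, readout overlaps actives, possibly toxicity-flagged; inactive means the rest, including those meeting only one limit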
Target sequence (P16581 whole entry, looked up): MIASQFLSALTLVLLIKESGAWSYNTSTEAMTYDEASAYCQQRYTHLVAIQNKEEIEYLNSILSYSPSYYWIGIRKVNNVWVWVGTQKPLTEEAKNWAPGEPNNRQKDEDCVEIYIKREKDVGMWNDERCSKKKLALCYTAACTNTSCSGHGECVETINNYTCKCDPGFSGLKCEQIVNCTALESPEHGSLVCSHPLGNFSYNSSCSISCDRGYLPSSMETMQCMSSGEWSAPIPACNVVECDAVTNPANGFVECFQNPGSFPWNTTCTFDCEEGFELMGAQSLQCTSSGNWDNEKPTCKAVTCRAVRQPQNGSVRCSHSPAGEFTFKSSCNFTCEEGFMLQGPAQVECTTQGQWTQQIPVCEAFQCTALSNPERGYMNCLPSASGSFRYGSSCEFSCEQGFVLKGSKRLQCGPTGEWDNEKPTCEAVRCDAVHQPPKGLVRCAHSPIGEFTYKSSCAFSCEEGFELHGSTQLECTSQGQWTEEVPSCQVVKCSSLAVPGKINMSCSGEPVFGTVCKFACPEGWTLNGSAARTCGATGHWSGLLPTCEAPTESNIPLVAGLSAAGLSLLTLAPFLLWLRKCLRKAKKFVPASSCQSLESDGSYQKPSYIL
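Test system: HUVEC | Signal: Immunofluorescence imaging | Read-out: Percent E-selectin-positive cells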
Numbers without * were called inactive; u = inconclusive; x = no result shown. Only a selection was taken, and hits are over-represented in it overall.

SMILES	Xi reactivation	E-selectin induc
Cc1cccc(NC(=S)N2CCC(c3nc4ccccc4o3)CC2)c1	0	11
CC(C)C#Cc1ccc2c(c1)O[C@H](CN(C)CC1CCOCC1)[C@H](C)CN([C@@H](C)CO)S2(=O)=O	1	-1
COc1ccc(S(=O)(=O)N(C)C[C@H]2OCCCC[C@H](C)Oc3ccc(NC(=O)Nc4ccc(C(F)(F)F)cc4)cc3C(=O)N([C@@H](C)CO)C[C@H]2C)cc1	0	0
Cc1cc(C(=O)CN2C(=O)C(=O)N(Cc3ccco3)C2=O)c(C)n1CCc1ccc(F)cc1	0	90*
Cc1ccccc1/C=N/Nc1ccnc2cc(Cl)ccc12	0	x
CC(=O)N(c1ccccc1C)C1CCCC1	0	x
CCOC(=O)/C=c1\s/c(=C\c2ccc3cc(OC)ccc3c2)c(=O)n1CC(=O)NCc1ccc2c(c1)OCO2	28*	x
Cc1ccc(S(=O)(=O)Nc2cccc3c2O[C@H](CN(C)Cc2ccc(C(F)(F)F)cc2)[C@@H](C)CN([C@@H](C)CO)C3=O)cc1	0	0
Cc1nc(NC(=O)CCl)sc1C(=O)N(C)C	0	-1
C[C@@H]1CN([C@@H](C)CO)C(=O)c2cccc(NC(=O)Nc3ccc(F)cc3)c2O[C@@H]1CN(C)Cc1ccncc1	0	65*
N#C/C(=C/c1ccc(N2CCCCC2)o1)C(=O)Nc1ccc2ccccc2c1	109*	x
Cc1noc(C)c1NC(=O)N(C)C[C@H]1Oc2ccc(NS(=O)(=O)c3cccs3)cc2C(=O)N([C@H](C)CO)C[C@H]1C	0	29*
COc1ccc(NC(=O)Nc2ccc3c(c2)CC(=O)N([C@@H](C)CO)C[C@H](C)[C@@H](CN(C)S(=O)(=O)c2ccc(OC)cc2)O3)cc1	0	0
CNc1ccccc1C(C)(C)c1cc(-c2cccc(OC)c2)no1	0	46*
O=C(CN1CCOCC1)N[C@H]1CC[C@@H](CCNS(=O)(=O)c2ccccc2F)O[C@@H]1CO	1	-1
CCOc1ccc2ncc(S(=O)(=O)c3ccc(C)cc3)c(N3CCC4(CC3)OCCO4)c2c1	1	140*
C[C@H](CO)N1C[C@H](C)[C@H](CN(C)CC2CCCCC2)Oc2ccc(NC(=O)Nc3ccc4c(c3)OCO4)cc2C1=O	0	349*
C[C@@H]1CN([C@@H](C)CO)C(=O)c2cc(NC(=O)CCCN(C)C)ccc2O[C@@H](C)CCCCO[C@@H]1CN(C)C(=O)Cc1ccccc1	0	0
C[C@@H]1CN([C@@H](C)CO)C(=O)c2cc(NC(=O)Cc3ccccc3)ccc2O[C@@H]1CN(C)Cc1ccc(Cl)c(Cl)c1	0	35*
COc1ccc(-c2cnc3c(c2)C(=O)N([C@H](C)CO)C[C@@H](C)[C@H](CN(C)C(=O)Cc2cccnc2)O3)cc1	-1	0
Cc1noc(C)c1NC(=O)Nc1ccc2c(c1)C(=O)N(C)[C@H]1CC[C@H](CC(=O)N[C@@H]3CCN(Cc4ccccc4)C3)O[C@H]1CO2	0	0
CO[C@H]1CN(C)C(=O)c2ccc(NC(=O)C3CCC3)cc2OC[C@@H](C)N(Cc2ccc(F)cc2)C[C@H]1C	0	0
O=C(C[C@H]1CC[C@H](NS(=O)(=O)c2ccccc2)[C@@H](CO)O1)NCCN1CCCCC1	0	2
C[C@@H]1CN([C@H](C)CO)C(=O)c2cccc(NS(=O)(=O)c3cn(C)cn3)c2O[C@@H]1CN(C)C(=O)Nc1ccc(F)cc1	0	21
CCCNS(=O)(=O)c1ccc2c(c1)n(C)c(=O)n2C	0	x
SMILES	Xi reactivation	E-selectin induc
COc1ccc(S(=O)(=O)N2CCCCN3[C@H](C2)[C@@H](c2ccc(C#CC(C)C)cc2)[C@@H]3CO)cc1	0	-1
COc1ccccc1N1CCN(C(=O)c2ccco2)CC1	0	35*
C[C@H](CO)N1C[C@H](C)[C@H](CN(C)Cc2ccc(C(F)(F)F)cc2)Oc2ccc(NS(=O)(=O)c3ccccc3)cc2CC1=O	0	6
O=C(CN(CC1CCCO1)C(=O)CNS(=O)(=O)c1ccccc1)NCc1ccc(F)cc1 (stereo not drawn)	0	26*
CC1CCCCN1Cc1c(O)ccc2c(=O)c(-c3ccc(Cl)cc3)coc12 (stereo not drawn)	0	x
O=C(NC1CCCC1)C(c1ccc(F)cc1)N(C(=O)c1csnn1)c1ccccc1 (stereo not drawn)	0	36*
COc1ccc(S(=O)(=O)Nc2ccc3c(c2)C(=O)N([C@@H](C)CO)C[C@@H](C)[C@@H](CN(C)S(=O)(=O)c2ccc(Cl)cc2)O3)cc1	0	-4
O=C(Nn1c(-c2ccncc2)nc2ccccc2c1=O)c1ccccc1Br	0	114*
O=C(NCC[C@H]1CC[C@H](NC(=O)c2cnccn2)[C@H](CO)O1)c1ccc2c(c1)OCO2	1	0
C[C@H](CO)N1C[C@H](C)[C@H](CN(C)C)Oc2c(NS(C)(=O)=O)cccc2C1=O	0	-1
C[C@H]1CN([C@@H](C)CO)C(=O)c2cc(C#CC3CC3)cnc2O[C@@H]1CN(C)C(=O)c1ccccc1	-1	0
COc1ccccc1-n1c(SCC(=O)O)nc2c(sc(=S)n2-c2ccccc2C)c1=O	0	43*
Nc1ccc(C(=O)C(=O)c2ccc(N)cc2)cc1	0	x
CC(C)NC(=O)N(C)C[C@@H]1Oc2ccc(NC(=O)CCN3CCOCC3)cc2C(=O)N([C@H](C)CO)C[C@H]1C	0	65*
Cc1noc(C)c1S(=O)(=O)Nc1ccc2c(c1)CC(=O)N([C@H](C)CO)C[C@H](C)[C@@H](CN(C)S(=O)(=O)c1cccs1)O2	-1	0
O=C(NCc1ccccc1)C1CCCN(S(=O)(=O)c2ccc(-n3cnnn3)cc2)C1 (stereo not drawn)	1	31*
COC(=O)C[C@H]1CC[C@@H]2[C@@H](COc3ccc(NC(=O)c4cnccn4)cc3C(=O)N2C)O1	0	0
NNC(=O)c1sc(-c2ccc(Cl)cc2)cc1N	19*	x
CCN(CC)c1ccc(/C=C/c2cccc[n+]2C)c(OC)c1	0	x
COc1cccc(CCC(=O)N2CCC(n3nccc3NC(=O)CC(C)C)CC2)c1	0	39*
Cc1noc(C)c1S(=O)(=O)N(C)C[C@@H]1Oc2ccc(NC(=O)Nc3ccc(F)cc3)cc2CC(=O)N([C@H](C)CO)C[C@H]1C	0	45*
C[C@@H]1CN([C@H](C)CO)C(=O)c2cccc(NC(=O)Nc3ccc(F)cc3)c2O[C@H]1CN(C)Cc1ccncc1	0	40*
O=C(c1cccnc1)N1CC2(C1)[C@@H](c1ccccc1)[C@@H](CO)N2C(=O)C1CCC1	0	0
Cn1c2ccccc2c2cc([N+](=O)[O-])ccc21	0	0

Source: PubChem (Broad Institute)
